Laboratory results as given in ChEMBL document CHEMBL3085628, “Identification of CB1/CB2 ligands from Zanthoxylum bungeanum” (J Nat Prod, 2013).

Experiments:
[1] = species: Homo sapiens; assay: Selectivity ratio of IC50 for human CB1 receptor to IC50 for human CB2 receptor
[2] = molecular target: T1, Cannabinoid receptor 2 (Homo sapiens, UniProt P34972); assay: Inhibition of human CB2 receptor internalization expressed in CHO cells assessed as inhibition of [3H]-CP55940 uptake preincubated for 1 hr followed by radioligand addition measured after 1 hr by liquid scintillation counting analysis relative to control; format: cell-based; set-up: concentration or dose not given beside the values; conditions: concentration not given here
T1 sequence (P34972 whole entry): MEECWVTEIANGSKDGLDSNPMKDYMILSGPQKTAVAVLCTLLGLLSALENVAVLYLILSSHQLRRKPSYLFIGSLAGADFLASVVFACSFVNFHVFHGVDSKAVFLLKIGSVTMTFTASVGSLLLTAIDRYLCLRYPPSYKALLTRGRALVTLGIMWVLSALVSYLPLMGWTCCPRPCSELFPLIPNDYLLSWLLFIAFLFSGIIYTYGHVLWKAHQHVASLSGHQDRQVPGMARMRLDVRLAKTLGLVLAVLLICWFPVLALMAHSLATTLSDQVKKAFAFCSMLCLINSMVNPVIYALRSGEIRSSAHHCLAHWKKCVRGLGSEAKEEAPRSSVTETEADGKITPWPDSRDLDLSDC
Procedure, shortened: (§1)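 CHO cells stably expressing human CB1 or CB2 grown 24 h at 2.0 × 10^5 cells/mL in DMEM/F12 with 10% FBS. They were preincubated 1 h with serial dilutions (top 5.0 μM for CB1, 10 μM for CB2; DMSO <0.1% final), then given 1 h 10 nM [3H]-Win 55,212-2 (CB1) or 2 nM [3H]-CP 55,940 (CB2). Cells were washed, NaOH-lysed and scintillation-counted. Uptake normalized to no-compound wells; sigmoid fit; mean ± SE, n = 6.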

[3] = molecular target: T1, Cannabinoid receptor 2; assay: Displacement of [3H]-CP55940 from human CB2 receptor expressed in CHO cells preincubated for 1 hr followed by radioligand addition measured after 1 hr by liquid scintillation counting analysis; format: cell-based; procedure, shortened: as §1
[4] = molecular target: T2, Cannabinoid receptor 1 (Homo sapiens, UniProt P21554); assay: Inhibition of human CB1 receptor internalization expressed in CHO cells assessed as inhibition of [3H]-Win55212-2 uptake preincubated for 1 hr followed by radioligand addition measured after 1 hr by liquid scintillation counting analysis relative to control; format: cell-based; set-up: concentration or dose not given beside the values; conditions: concentration not given here; procedure, shortened: as §1
T2 sequence (P21554 whole entry): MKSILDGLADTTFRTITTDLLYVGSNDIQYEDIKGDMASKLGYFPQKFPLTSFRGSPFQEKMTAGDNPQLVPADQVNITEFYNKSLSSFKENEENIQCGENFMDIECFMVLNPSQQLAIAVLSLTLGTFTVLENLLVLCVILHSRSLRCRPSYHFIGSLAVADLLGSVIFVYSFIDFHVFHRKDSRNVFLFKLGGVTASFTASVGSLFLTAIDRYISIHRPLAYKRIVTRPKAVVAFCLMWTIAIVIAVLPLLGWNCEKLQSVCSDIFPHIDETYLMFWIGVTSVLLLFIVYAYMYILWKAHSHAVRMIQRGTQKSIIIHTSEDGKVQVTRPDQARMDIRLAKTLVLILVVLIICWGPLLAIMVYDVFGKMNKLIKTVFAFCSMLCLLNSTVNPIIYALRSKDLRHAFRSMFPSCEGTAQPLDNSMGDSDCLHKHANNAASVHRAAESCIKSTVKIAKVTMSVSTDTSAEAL

[5] = molecular target: T2, Cannabinoid receptor 1; assay: Displacement of [3H]-Win55212-2 from human CB1 receptor expressed in CHO cells preincubated for 1 hr followed by radioligand addition measured after 1 hr by liquid scintillation counting analysis; format: cell-based; procedure, shortened: as §1
[6] = molecular target: T1, Cannabinoid receptor 2; assay: Agonist activity at CB2 receptor (unknown origin) at 10 uM after 90 to 180 mins by beta-arrestin assay relative to control
[7] = molecular target: T3, Follicle-stimulating hormone receptor (Homo sapiens) (UniProt P23945); assay: Antagonist activity at FSHR (unknown origin) at 10 uM after 3 to 5 hrs by beta-arrestin assay relative to control
T3 sequence (whole entry): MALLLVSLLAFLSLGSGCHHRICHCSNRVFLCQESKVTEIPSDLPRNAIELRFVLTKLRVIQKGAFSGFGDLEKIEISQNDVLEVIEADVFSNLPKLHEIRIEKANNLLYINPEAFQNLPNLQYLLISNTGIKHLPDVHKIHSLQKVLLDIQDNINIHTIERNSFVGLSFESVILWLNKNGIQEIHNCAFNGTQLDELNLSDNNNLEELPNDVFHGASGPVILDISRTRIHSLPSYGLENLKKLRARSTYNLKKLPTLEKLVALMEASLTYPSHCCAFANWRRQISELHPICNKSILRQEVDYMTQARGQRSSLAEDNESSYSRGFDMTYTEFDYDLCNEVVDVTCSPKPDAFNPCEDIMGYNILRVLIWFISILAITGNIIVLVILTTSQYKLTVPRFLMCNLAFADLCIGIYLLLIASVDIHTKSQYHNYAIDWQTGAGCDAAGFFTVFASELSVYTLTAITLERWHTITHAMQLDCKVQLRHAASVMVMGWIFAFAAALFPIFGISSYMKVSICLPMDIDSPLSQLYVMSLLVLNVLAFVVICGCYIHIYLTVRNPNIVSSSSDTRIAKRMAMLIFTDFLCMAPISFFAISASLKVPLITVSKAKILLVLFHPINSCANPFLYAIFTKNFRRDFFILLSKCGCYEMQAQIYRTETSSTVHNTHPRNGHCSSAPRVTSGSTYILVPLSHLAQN

[8] = molecular target: T2, Cannabinoid receptor 1; assay: Antagonist activity at CB1 receptor (unknown origin) at 10 uM after 3 to 5 hrs by beta-arrestin assay relative to control
[9] = molecular target: T4, Prolactin-releasing peptide receptor (Homo sapiens) (UniProt P49683); assay: Antagonist activity at PRLHR (unknown origin) at 10 uM after 3 to 5 hrs by beta-arrestin assay relative to control
T4 sequence (whole entry): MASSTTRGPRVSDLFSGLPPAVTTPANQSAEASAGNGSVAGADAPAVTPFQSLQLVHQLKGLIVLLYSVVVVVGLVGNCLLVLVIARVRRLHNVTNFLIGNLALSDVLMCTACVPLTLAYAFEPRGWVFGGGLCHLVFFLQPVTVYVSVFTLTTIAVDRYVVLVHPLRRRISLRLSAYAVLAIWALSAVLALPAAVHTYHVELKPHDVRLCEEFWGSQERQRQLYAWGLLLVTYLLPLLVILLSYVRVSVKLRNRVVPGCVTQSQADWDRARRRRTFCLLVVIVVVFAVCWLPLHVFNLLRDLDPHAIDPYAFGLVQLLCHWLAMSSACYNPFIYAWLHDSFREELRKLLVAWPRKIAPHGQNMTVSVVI

[10] = molecular target: T1, Cannabinoid receptor 2; assay: Antagonist activity at CB2 receptor (unknown origin) at 10 uM after 3 to 5 hrs by beta-arrestin assay relative to control
[11] = molecular target: Prostaglandin E2 receptor EP2 subtype (Homo sapiens) (UniProt P43116); assay: Agonist activity at PTGER2 (unknown origin) at 10 uM after 90 to 180 mins by beta-arrestin assay relative to control
Sequence of Prostaglandin E2 receptor EP2 subtype (Homo sapiens) (P43116 whole entry): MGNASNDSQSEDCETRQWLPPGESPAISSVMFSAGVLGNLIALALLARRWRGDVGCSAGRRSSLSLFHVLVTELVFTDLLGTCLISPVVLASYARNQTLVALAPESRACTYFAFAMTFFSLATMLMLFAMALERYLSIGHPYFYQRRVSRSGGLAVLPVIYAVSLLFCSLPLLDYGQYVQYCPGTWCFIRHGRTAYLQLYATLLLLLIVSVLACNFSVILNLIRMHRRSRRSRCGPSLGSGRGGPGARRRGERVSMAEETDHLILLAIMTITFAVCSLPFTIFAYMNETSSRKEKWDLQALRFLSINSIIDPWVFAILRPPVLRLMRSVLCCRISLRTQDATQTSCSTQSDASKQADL

[12] = molecular target: T5, Relaxin-3 receptor 1 (Homo sapiens) (UniProt Q9NSD7); assay: Agonist activity at RXFP3 (unknown origin) at 10 uM after 90 to 180 mins by beta-arrestin assay relative to control
T5 sequence (whole entry): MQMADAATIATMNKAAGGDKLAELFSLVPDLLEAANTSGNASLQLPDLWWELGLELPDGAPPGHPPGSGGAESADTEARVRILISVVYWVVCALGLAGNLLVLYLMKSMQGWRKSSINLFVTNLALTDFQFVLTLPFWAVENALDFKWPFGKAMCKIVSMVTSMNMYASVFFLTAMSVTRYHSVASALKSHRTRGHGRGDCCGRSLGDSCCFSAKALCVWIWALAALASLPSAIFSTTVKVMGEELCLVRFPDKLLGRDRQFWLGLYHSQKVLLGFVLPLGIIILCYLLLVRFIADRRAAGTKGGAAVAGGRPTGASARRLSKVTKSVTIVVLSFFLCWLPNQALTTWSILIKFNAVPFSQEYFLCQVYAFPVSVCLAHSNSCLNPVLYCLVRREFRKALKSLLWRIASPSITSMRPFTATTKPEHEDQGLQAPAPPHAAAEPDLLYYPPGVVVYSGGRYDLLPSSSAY

[13] = molecular target: Histamine H4 receptor (Homo sapiens) (UniProt Q9H3N8); assay: Agonist activity at HRH4 (unknown origin) at 10 uM after 90 to 180 mins by beta-arrestin assay relative to control
Sequence of Histamine H4 receptor (Homo sapiens) (Q9H3N8 whole entry): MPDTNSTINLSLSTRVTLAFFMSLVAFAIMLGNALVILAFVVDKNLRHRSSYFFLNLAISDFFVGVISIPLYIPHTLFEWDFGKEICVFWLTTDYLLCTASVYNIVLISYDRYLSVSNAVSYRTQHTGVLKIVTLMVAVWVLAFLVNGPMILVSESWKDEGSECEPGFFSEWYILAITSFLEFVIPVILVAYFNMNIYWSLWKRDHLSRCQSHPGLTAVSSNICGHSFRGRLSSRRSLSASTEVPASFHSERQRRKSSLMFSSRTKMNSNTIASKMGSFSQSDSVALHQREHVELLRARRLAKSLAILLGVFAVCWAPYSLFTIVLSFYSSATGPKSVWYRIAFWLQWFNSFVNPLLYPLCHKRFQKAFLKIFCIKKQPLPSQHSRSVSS

[14] = molecular target: T6, G-protein coupled receptor 151 (Homo sapiens) (UniProt Q8TDV0); assay: Agonist activity at GPR151 (unknown origin) expressed in CHO-K1 cells at 10 uM after 90 to 180 mins by beta-arrestin assay relative to control; format: cell-based
T6 sequence (whole entry): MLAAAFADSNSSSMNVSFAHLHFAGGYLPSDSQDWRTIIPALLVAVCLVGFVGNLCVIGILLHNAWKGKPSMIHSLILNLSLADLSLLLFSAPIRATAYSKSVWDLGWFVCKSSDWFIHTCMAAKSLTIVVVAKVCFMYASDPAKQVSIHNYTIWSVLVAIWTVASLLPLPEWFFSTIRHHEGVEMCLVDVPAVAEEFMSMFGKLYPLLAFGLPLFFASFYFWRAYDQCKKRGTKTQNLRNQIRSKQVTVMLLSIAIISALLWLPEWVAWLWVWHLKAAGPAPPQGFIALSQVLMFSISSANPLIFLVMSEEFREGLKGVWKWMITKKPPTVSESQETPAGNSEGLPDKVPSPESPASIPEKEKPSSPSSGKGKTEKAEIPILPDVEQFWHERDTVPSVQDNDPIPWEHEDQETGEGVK

[15] = molecular target: T7, Probable G-protein coupled receptor 132 (Homo sapiens) (UniProt Q9UNW8); assay: Agonist activity at GPR132 (unknown origin) expressed in CHO-K1 cells at 10 uM after 90 to 180 mins by beta-arrestin assay relative to control; format: cell-based
T7 sequence (whole entry): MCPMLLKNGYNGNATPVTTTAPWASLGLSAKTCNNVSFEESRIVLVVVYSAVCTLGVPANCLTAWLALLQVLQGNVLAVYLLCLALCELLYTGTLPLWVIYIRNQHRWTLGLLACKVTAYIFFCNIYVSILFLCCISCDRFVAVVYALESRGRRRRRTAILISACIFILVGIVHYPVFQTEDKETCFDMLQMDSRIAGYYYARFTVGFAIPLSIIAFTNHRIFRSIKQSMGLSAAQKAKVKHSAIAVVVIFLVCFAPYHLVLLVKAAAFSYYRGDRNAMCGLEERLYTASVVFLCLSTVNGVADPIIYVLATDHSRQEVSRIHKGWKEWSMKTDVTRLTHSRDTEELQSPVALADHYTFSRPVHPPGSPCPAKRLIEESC

[16] = molecular target: G-protein coupled receptor 55 (Homo sapiens) (UniProt Q9Y2T6); assay: Agonist activity at GPR55 (unknown origin) expressed in CHO-K1 cells at 10 uM after 90 to 180 mins by beta-arrestin assay relative to control; format: cell-based
Sequence of G-protein coupled receptor 55 (Homo sapiens) (Q9Y2T6 whole entry): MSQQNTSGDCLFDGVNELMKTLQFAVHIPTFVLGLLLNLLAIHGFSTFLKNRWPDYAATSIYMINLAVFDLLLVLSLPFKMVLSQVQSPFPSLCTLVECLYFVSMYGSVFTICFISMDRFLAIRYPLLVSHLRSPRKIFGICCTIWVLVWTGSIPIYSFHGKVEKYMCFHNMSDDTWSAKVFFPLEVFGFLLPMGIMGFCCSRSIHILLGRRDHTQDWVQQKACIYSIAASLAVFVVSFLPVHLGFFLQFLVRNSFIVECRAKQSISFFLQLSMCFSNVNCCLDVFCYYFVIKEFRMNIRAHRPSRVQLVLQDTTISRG

[17] = molecular target: T3, Follicle-stimulating hormone receptor (Homo sapiens); assay: Agonist activity at FSHR (unknown origin) at 10 uM after 90 to 180 mins by beta-arrestin assay relative to control
[18] = molecular target: T4, Prolactin-releasing peptide receptor (Homo sapiens); assay: Agonist activity at PRLHR (unknown origin) at 10 uM after 90 to 180 mins by beta-arrestin assay relative to control
[19] = molecular target: T2, Cannabinoid receptor 1; assay: Agonist activity at CB1 receptor (unknown origin) at 10 uM after 90 to 180 mins by beta-arrestin assay relative to control
[20] = molecular target: T1, Cannabinoid receptor 2; assay: Agonist activity at CB2 receptor (unknown origin) after 90 to 180 mins by beta-arrestin assay

C/C=C/C=C/C=C\CC/C=C/C(=O)NCC(C)(O)CO (centres undefined)
Ratio IC50 [1]: 0.24 | inhibition [2]: 65% | IC50 [3]: 168 nM | inhibition [4]: 76% | IC50 [5]: 41 nM

C/C=C/C=C/C=C/CC/C=C/C=C/C(=O)NCC(C)(C)O
Ratio IC50 [1]: 6.2 | inhibition [2]: 34% | IC50 [3]: 224 nM | inhibition [4]: 39% | IC50 [5]: 1390 nM

C/C=C/C=C/C=C\CC/C=C/C(=O)NCC(C)(C)O
IC50 [3]: 59 nM | IC50 [5]: 7400 nM

C/C=C/C=C/C=C/CC/C=C/C=C/C(=O)NCC(C)C
% activity [6]: 64% | inhibition [7]: 68% | inhibition [8]: 72% | inhibition [9]: 52% | inhibition [10]: 15% | Activity [11]: 7% | Activity [12]: 18% | Activity [13]: 18% | Activity [14]: 76% | Activity [15]: 61% | Activity [16]: 67% | Activity [17]: 5% | Activity [18]: 5% | Activity [19]: 5% | EC50 [20]: 41.7 nM | Ratio IC50 [1]: 0.15 | inhibition [2]: 57% | IC50 [3]: 664 nM | inhibition [4]: 37% | IC50 [5]: 100 nM

CC/C=C/C/C=C\CC/C=C/C=C/C(=O)NCC(C)(C)O
Ratio IC50 [1]: 0.26 | inhibition [2]: 62% | IC50 [3]: 9100 nM | inhibition [4]: 45% | IC50 [5]: 2400 nM

C/C=C/C=C/C=C/CC/C=C/C(=O)NCC(C)(C)O
IC50 [3]: 131 nM | IC50 [5]: 9 nM

CCCCCCCCC/C=C/C=C/C(=O)NCC(C)(C)O [TETRAHYDROBUNGEANOOL]
Ratio IC50 [1]: 2560 | inhibition [2]: 73% | IC50 [3]: 2 nM | inhibition [4]: 30% | IC50 [5]: 4600 nM

C/C=C/C=C/C=C\CC/C=C/C=C/C(=O)NCC(C)(C)O
Ratio IC50 [1]: 0.9 | inhibition [2]: 65% | IC50 [3]: 197 nM | inhibition [4]: 31% | IC50 [5]: 184 nM
